Consider 4 molecules from ChEMBL document CHEMBL3525900, “Pharmacokinetics, distribution, and metabolism of [14C]sunitinib in rats, monkeys, and humans” (Drug Metab Dispos, 2012).

What all share (settings): in vivo
Data set [1] in a line: Drug excretion in urine of female cynomolgus monkey treated with [14C]sunitinib at 6 mg/kg, po administered as single dose by liquid scintillation counting. Details: dose 6 mg/kg, dosed compound name [14C]Sunitinib, route oral. The data set is classed as ADME, organism-based, Macaca fascicularis. In short, it runs like this:
(§1)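 Cynomolgus monkeys given one oral gavage dose of [14C]sunitinib L-malate, 6 mg/kg (37 µCi/kg). Urine collected at 0-4, 4-8 and 8-24 h, feces at 0-8 and 8-24 h, then both daily to 14 days; samples stored at -80 °C. Duplicate urine aliquots counted by liquid scintillation; homogenized feces combusted before counting.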

Data set [2] is described as follows: Drug excretion in urine of human treated with [14C]sunitinib at 50 mg, po administered as single dose by liquid scintillation counting.
A short description of data set [3]: Drug excretion in urine of female Sprague-Dawley rat treated with [14C]sunitinib at 15 mg/kg, po administered as single dose by liquid scintillation counting. Type of data set: ADME, organism-based. More on the design: dose 15 mg/kg, dosed compound name [14C]Sunitinib, route oral. An outline of the steps:
(§2)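 Female and male rats given one oral gavage dose, 15 mg/kg free base equivalents (50 µCi/kg). Urine and feces collected on dry ice, protected from light, over 0-4, 4-8 and 8-24 h, then daily to 72 h. Urine aliquots counted by liquid scintillation; homogenized feces combusted in oxygen before counting. Counts 5 min, external quench correction.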

Data set [4] is described as follows: Drug excretion in urine of male Sprague-Dawley rat treated with [14C]sunitinib at 15 mg/kg, po administered as single dose by liquid scintillation counting. More on the design: dose 15 mg/kg, dosed compound name [14C]Sunitinib, route oral. The data set is classed as ADME, organism-based. In short, it runs like this: as §2
A short description of data set [5]: Drug excretion in urine of male cynomolgus monkey treated with [14C]sunitinib at 6 mg/kg, po administered as single dose by liquid scintillation counting. Details: dose 6 mg/kg, dosed compound name [14C]Sunitinib, route oral. The data set is classed as ADME, organism-based, Macaca fascicularis. An outline of the steps:
as §1

The nature of data set [6]: Drug excretion in feces of female cynomolgus monkey treated with [14C]sunitinib at 6 mg/kg, po administered as single dose by liquid scintillation counting. Type of data set: ADME, organism-based, Macaca fascicularis. More on the design: dose 6 mg/kg, dosed compound name [14C]Sunitinib, route oral. In short, it runs like this:
as §1

Data set [7] in a line: Drug excretion in feces of male cynomolgus monkey treated with [14C]sunitinib at 6 mg/kg, po administered as single dose by liquid scintillation counting. The data set is classed as ADME, organism-based, Macaca fascicularis. More on the design: dose 6 mg/kg, dosed compound name [14C]Sunitinib, route oral. An outline of the steps:
as §1

The nature of data set [8]: Drug excretion in urine of female Sprague-Dawley rat treated with [14C]sunitinib at 5 mg/kg, iv administered as single dose by liquid scintillation counting. Type of data set: ADME, organism-based. Details: dose 5 mg/kg, dosed compound name [14C]Sunitinib, route intravenous. An outline of the steps: (§3)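 Five female rats given a single tail-vein bolus of [14C]sunitinib L-malate, 5 mg/kg free base equivalents (50 µCi/kg). Urine and feces collected over 0-72 h into dry-ice cooled containers. Urine counted directly by liquid scintillation; feces homogenized and combusted in oxygen before counting. Expired air also monitored.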

Data set [9] is described as follows: Drug excretion in feces of human treated with [14C]sunitinib at 50 mg, po administered as single dose by liquid scintillation counting.
Data set [10] in a line: Drug excretion in feces of female Sprague-Dawley rat treated with [14C]sunitinib at 15 mg/kg, po administered as single dose by liquid scintillation counting. Details: dose 15 mg/kg, dosed compound name [14C]Sunitinib, route oral. The data set is classed as ADME, organism-based. An outline of the steps:
as §2

Data set [11] is described as follows: Drug excretion in feces of female Sprague-Dawley rat treated with [14C]sunitinib at 5 mg/kg, iv administered as single dose by liquid scintillation counting. Details: dose 5 mg/kg, dosed compound name [14C]Sunitinib, route intravenous. Type of data set: ADME, organism-based. An outline of the steps:
as §3

For `CC[N+]([O-])(CC)CCNC(=O)c1c(C)[nH]c(/C=C2\C(=O)Nc3ccc(F)cc32)c1C`, the Compound recovery is given as 0.2% in data set [1]; “metabolite_not_detected” in [2]; 1.5% in data set [3]; 0.3% in [4]; less than 0.1% in [5]; 2.6% in [6]. Besides, the Compound recovery in data set [7] is recorded as 3.2%; in data set [8], 0.7%.

Take `Cc1[nH]c(/C=C2\C(=O)Nc3ccc(F)cc32)c(C)c1C(=O)NCC(=O)O`: the results for the Compound recovery entry in data set [9], in data set [6] and in [7] were “metabolite_not_detected”, 6.2% and 6.3%, respectively.

In the case of `CCNCC(O)NC(=O)c1c(C)[nH]c(/C=C2\C(=O)Nc3ccc(F)cc32)c1C` (centres undefined), the Compound recovery result in data set [9] is “metabolite_not_detected”; in [6] it was 0.8%; in [7], 1%.

Take `Cc1[nH]c(/C=C2\C(=O)Nc3ccc(F)cc32)c(C)c1C(=O)NCCN`: the Compound recovery entry was “metabolite_not_detected” in data set [9]; 1.7% in [10]; 1.1% in [11]; 0.8% in [6]; 1% in [7].
